Measured values reported in ChEMBL document CHEMBL1129073, “Metabolically programmed polyamine analogue antidiarrheals” (J Med Chem, 1996).

What was measured:
L1210 [1] = assay: In vitro inhibition of uptake [3H]-spermidine in L1210 (murine leukemia) cells.; type: functional, cell-based, Mus musculus
[2] = Effect of Chronic compound treatment on polyamine homeostasis in mouse liver (native[N+]) total dose of 100 mg/kg; type: ADME, organism-based; set-up: dose 100 mg/kg; settings: in vivo
Outline: (§1)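 Groups of three female CD-1 mice were given 20 mg/kg/day as a single daily ip injection for 5 days (total 100 mg/kg, 215.3 μmol/kg). Mice were sacrificed 24 h after the last dose. Liver and kidney perchloric acid extracts were dansylated and run on HPLC, quantified against calibration curves. [N+] equivalents = 2[diamine] + 3[triamine] + 4[tetraamine], in nequiv/g wet weight, ±SD.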

L1210 [3] = assay: Growth inhibitory activity of compound on L1210 cells after 96 hours; type: functional, cell-based; settings: Mus musculus, L1210, 96 h
Outline: (§2)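 Murine L1210 leukemia cells were kept in log-phase suspension in RPMI-1640 with 10% FBS, 2% HEPES-MOPS, 1 mM aminoguanidine and 1 mM L-glutamine at 37 °C under 5% CO₂. They were dosed at 0.5–1.0 × 10⁵ cells/mL with analogue in sterile water, 0.2 μm filtered. For the 96 h value, cells were reseeded at 48 h. Cells were counted electronically. IC50 is the concentration giving 50% of control growth, net of the inoculum.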

L1210 [4] = assay: Ability to competitively inhibit radioligand spermidine transport in L1210 cells; type: functional, cell-based, Mus musculus
Outline: (§3)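 Murine L1210 leukemia cells in RPMI-1640 with 10% FBS and 1 mM aminoguanidine. Pellets washed in cold medium containing 1 mM SPD, dissolved in NaOH, scintillation counted. Ki from Lineweaver–Burke plots; Km(SPD) 2.1 μM; mean of ≥3 experiments.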

[5] = Acute toxicity was assessed after ip administration of a single dose of 325 mg/kg to a group of 5 female CD-1 mice; type: organism-based; set-up: dose 325 mg/kg, route intraperitoneal; settings: CD-1, mouse, in vivo
L1210 [6] = assay: Growth inhibitory activity of compound on L1210 cells after 48 hours; type: functional, cell-based; settings: Mus musculus, L1210, 48 h; outline: as §2
[7] = Effect of Chronic compound treatment on polyamine homeostasis in mouse kidney (native[N+]) at total dose of 100 mg/kg; type: ADME, organism-based; set-up: dose 100 mg/kg; settings: in vivo; outline: as §1
[8] = Effect of Chronic compound treatment on polyamine homeostasis in mouse kidney (total[N+]) at total dose of 100 mg/kg; type: ADME, organism-based; set-up: dose 100 mg/kg; settings: in vivo; outline: as §1
[9] = Effect of Chronic compound treatment on polyamine homeostasis in mouse liver(total[N+]) total dose of 100 mg/kg; type: ADME, organism-based; set-up: dose 100 mg/kg; settings: in vivo; outline: as §1
L1210 [10] = assay: Ability to competitively inhibit uptake of radiolabeled spermidine in L1210 cells; type: functional, cell-based, Mus musculus; outline: as §3
L1210 (Mus musculus) = assay: Growth inhibitory activity of compound on L1210 cells after 96 hours; settings: L1210, 96 h
[11] = Effect of Chronic compound treatment on polyamine homeostasis in mouse kidney (native[N+]) at total dose of 90 mg/kg; type: ADME, organism-based; set-up: dose 90 mg/kg; settings: in vivo
Outline: (§4)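 Groups of three female CD-1 mice were dosed at 15 mg/kg/day for 6 days (total 90 mg/kg, 208.3 μmol/kg). Mice were sacrificed 1 day after the final dose. Liver and kidney perchloric acid extracts were dansylated and analysed by HPLC against calibration standards. [N+] equivalents = 2[diamine] + 3[triamine] + 4[tetraamine], in nequiv/g wet weight, ±SD.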

[12] = Effect of Chronic compound treatment on polyamine homeostasis in mouse liver (native[N+]) at total dose of 90 mg/kg; type: ADME, organism-based; set-up: dose 90 mg/kg; settings: in vivo; outline: as §4
[13] = Effect of Chronic compound treatment on polyamine homeostasis in mouse liver(total[N+]) at total dose of 90 mg/kg; type: ADME, organism-based; set-up: dose 90 mg/kg; settings: in vivo; outline: as §4

C(CNC1CCNCC1)CNC1CCNCC1
Ki (L1210 [1]): 60.5 µM

CCNCCC(O)CNCCCCNCC(O)CCNCC (stereo unspecified)
LD50 [2]: 6118 mg/kg
IC50 (L1210 [3]): 50 nM
Ki (L1210 [4]): 1800 nM
LD50 [5]: 325 mg/kg
IC50 (L1210 [6]): 600 nM
LD50 [7]: 3251 mg/kg
LD50 [8]: 5427 mg/kg
LD50 [9]: 6706 mg/kg

c1cc(CNCCCCNCc2ccncc2)ccn1
Ki (L1210 [1]): > 500 µM

C(CCNCCCCNC12CC3CC(CC(C3)C1)C2)CNCCCCNC12CC3CC(CC(C3)C1)C2
Ki (L1210 [10]): 2000 nM

c1cc(NCCCNc2ccncc2)ccn1
Ki (L1210 [1]): > 500 µM

CCNCCCCNCCCCNCCCCNCC [DIETHYLHOMOSPERMINE]
IC50 (L1210 (Mus musculus)): 50 nM
LD50 [11]: 1560 mg/kg
LD50 [12]: 5506 mg/kg
LD50 [5]: 325 mg/kg
LD50 [13]: 7806 mg/kg

CCNCCCNCCCNCCCNCC [BIS(ETHYL)NORSPERMINE]
LD50 [5]: 325 mg/kg

CCNCCCCNC1CCC(NCCCCNCC)CC1 (stereo unspecified)
Ki (L1210 [1]): 3.5 µM

CCNCCCNC1CCC(NCCCNCC)CC1 (stereo unspecified)
Ki (L1210 [1]): 7.9 µM

C(CCNCCC1CCNCC1)CNCCC1CCNCC1
Ki (L1210 [1]): 18.1 µM
